Rows were chosen to be rich in hits. Some 2.2% of all compounds tested hit in one or more screens of this group.
dFosB act: activators of mouse delta FosB homodimer. actives 0.99% (n = 340,000). activation, % at 25 µM. P13346. purified delta FosB, TAMRA-CDK5 oligo fluorescence polarization; percent of positive-control signal above neutral wells;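 active means mean activation above about 17%, with every replicate also reaching it, limit read from the data, passing the limit was not always enough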
Target sequence (P13346 whole entry, looked up): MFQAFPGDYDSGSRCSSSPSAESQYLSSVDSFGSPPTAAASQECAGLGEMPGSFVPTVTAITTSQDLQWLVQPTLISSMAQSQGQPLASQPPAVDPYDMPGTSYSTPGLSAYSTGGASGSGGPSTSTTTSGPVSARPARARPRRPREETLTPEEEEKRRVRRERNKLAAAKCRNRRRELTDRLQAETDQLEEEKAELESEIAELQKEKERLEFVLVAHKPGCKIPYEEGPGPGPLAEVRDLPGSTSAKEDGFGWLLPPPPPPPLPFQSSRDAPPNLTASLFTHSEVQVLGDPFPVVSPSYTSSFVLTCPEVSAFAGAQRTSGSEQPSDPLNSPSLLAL
S100A4 MyoIIA: inhibitors of human S100A4 binding to myosin IIA peptide | P26447 | S100A4/TAMRA-MyoIIA peptide fluorescence polarization | inhibition, % at 10.7 µM | actives 0.14% (n = 360,000) | AID 652163;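 active means mean inhibition of at least 70% across replicates, with every replicate also reaching that level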
Target sequence (P26447 whole entry, looked up): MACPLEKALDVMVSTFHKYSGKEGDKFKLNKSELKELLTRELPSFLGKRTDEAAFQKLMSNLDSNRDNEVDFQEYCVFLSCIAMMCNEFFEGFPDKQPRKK
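Material: S100A4 monomer protein | Medium: HEPES pH 7.2 with CaCl2, KCl, NaCl, DTT, Triton | Reagent: Labelled myosin peptide probe, 5 nM | Doses: One dose per compound | Times: 5 min incubation before reading | Benchmarks: Neutral control DMSO, positive control TFP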
FGF22 binding: FGF22 (human) thermal shift binding; actives 1.5% (n = 340,000); Q9HCT0; activity (Tm shift, normalised), % at 9.99 µM; recombinant FGF22 thermal shift, SYPRO orange fluorescence; percent of sucrose octasulfate shift, DMSO zero;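 active means mean Tm shift, scaled 0 neutral to 100 positive control, at about 1.3% or above, every replicate too, limit read from the data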
F508del corr: CFTR F508del correction in bronchial cells. CFBE cells, YFP halide quenching; stimulated with forskolin plus potentiator P3; % fluorescence drop versus neutral controls. activity (quench increase), % at 7.58 µM. actives 0.36% (n = 350,000). AID 720511;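 active means mean added fluorescence quench of at least 8% versus neutral control, with both replicates also reaching 8%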;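 further: cells transiently co-express mutant CFTR-F508del with the halide-sensitive YFP; corrector assay measuring rescue of mutant channel to the surface after 24 h compound exposure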
Numbers stand for hits.

CC(=O)c1ccc(N(CC(=O)NC2CCCC2)C(=O)c2csnn2)cc1 was read as dFosB act inactive, S100A4 MyoIIA inactive, FGF22 binding 44 and F508del corr inactive.
For Nc1nc(NCCCN2CCOCC2)nc(Nc2cccc(F)c2)c1[N+](=O)[O-] the results were dFosB act 26, S100A4 MyoIIA inactive, FGF22 binding inactive and F508del corr inactive.
For O=C(C1CCCCC1)N1CC(=O)N2[C@@H](CO)[C@H](c3ccc(C#Cc4cccc(F)c4)cc3)[C@@H]2C1 the results were S100A4 MyoIIA inactive and F508del corr 9.6.
For O=C(Nc1ccccc1F)N[C@H]1CC[C@@H](CCNC(=O)C2CCCC2)O[C@H]1CO the results were S100A4 MyoIIA inactive, FGF22 binding inactive and F508del corr inactive.
O=C(N[C@H]1C=C[C@H](CC(=O)N2CCCCC2)O[C@@H]1CO)c1ccc2c(c1)OCO2 was read as S100A4 MyoIIA inactive, FGF22 binding inactive and F508del corr inactive.
Screening C[C@@H]1CCCCO[C@H](CN(C)C(=O)NC2CCCCC2)[C@@H](C)CN([C@@H](C)CO)C(=O)c2cc(NC(=O)Nc3ccc(C(F)(F)F)cc3)ccc2O1 returned S100A4 MyoIIA 142.6, FGF22 binding inactive and F508del corr inactive.
For CCNC(=O)[C@H]1[C@H](CO)[C@H]2Cn3c(ccc(-c4ccc(OC)cc4)c3=O)[C@@H]1N2CC1CC1 the results were S100A4 MyoIIA inactive and FGF22 binding inactive.
Screening CCN(CC)CCN(C(=O)Cn1nnc(-c2ccc(OC)c(OC)c2)n1)C(C(=O)NC1CCCC1)c1ccc(F)cc1 (configuration not stated) returned dFosB act inactive, S100A4 MyoIIA inactive, FGF22 binding 1.7 and F508del corr inactive.
For CC(C)(C)NC(=O)NC(=O)CN1CCN(C(c2ccccc2)c2ccccc2)CC1 the results were dFosB act inactive, S100A4 MyoIIA inactive, FGF22 binding 43 and F508del corr inactive.
Screening Cc1cc(O)c(Sc2ncn[nH]2)cc1NS(=O)(=O)c1ccc(Cl)cc1 returned dFosB act inactive, S100A4 MyoIIA inactive, FGF22 binding inactive and F508del corr inactive.
For O=C(NC1CCCCC1)N1CC2(C1)[C@H](c1ccccc1)[C@H](CO)N2CC1CC1 the results were S100A4 MyoIIA inactive and F508del corr inactive.
For CCC(=O)N1CC2(C1)[C@@H](c1ccccc1)[C@@H](CO)N2Cc1cccc(Cl)c1 the results were S100A4 MyoIIA inactive, FGF22 binding inactive and F508del corr inactive.
CO[C@H](CN(C)S(=O)(=O)c1ccc(Cl)cc1)[C@H](C)CN(Cc1ccccc1Cl)[C@H](C)CO was read as S100A4 MyoIIA inactive, FGF22 binding inactive and F508del corr inactive.
`Cc1noc(C)c1NC(=O)N(C)C[C@H]1Oc2ccc(NC(=O)NC3CCCCC3)cc2C(=O)N([C@@H](C)CO)C[C@H]1C` gave S100A4 MyoIIA inconclusive, FGF22 binding inactive and F508del corr inactive.
`Cc1ccc(S(=O)(=O)Nc2ccc3c(c2)C(=O)N([C@H](C)CO)C[C@H](C)[C@@H](CN(C)S(=O)(=O)c2ccc(Cl)cc2)O3)cc1` gave S100A4 MyoIIA inactive, FGF22 binding inactive and F508del corr inactive.
Screening C[C@H](CO)N1C[C@H](C)[C@H](CN(C)C(=O)Nc2cccc3ccccc23)Oc2c(NC(=O)Nc3ccc4c(c3)OCO4)cccc2C1=O returned S100A4 MyoIIA inactive, FGF22 binding inactive and F508del corr inactive.
`O=C(Cc1ccc(F)cc1)NCC1CCCO1` (configuration not stated) gave dFosB act inactive, S100A4 MyoIIA inactive, FGF22 binding 43 and F508del corr inactive.
Screening C[C@H](CO)N1C[C@H](C)[C@@H](CN(C)C(=O)Nc2ccc3c(c2)OCO3)Oc2ccc(NC(=O)C3CC3)cc2C1=O returned S100A4 MyoIIA inactive, FGF22 binding inactive and F508del corr inactive.
Screening COc1ccc(NC(=O)COc2nc3ccccc3nc2N2CCOCC2)c(OC)c1 returned dFosB act inactive, S100A4 MyoIIA inactive, FGF22 binding 43 and F508del corr inactive.
For O=S(=O)(N[C@@H]1CC[C@H](CCn2cc(C3CC3)nn2)O[C@H]1CO)c1ccc(F)cc1 the results were S100A4 MyoIIA inactive, FGF22 binding inactive and F508del corr inactive.
Screening C[C@@H]1CCCCO[C@H](CN(C)C(=O)Nc2ccc(C(F)(F)F)cc2)[C@@H](C)CN([C@H](C)CO)C(=O)c2cc(NC(=O)Nc3ccc(C(F)(F)F)cc3)ccc2O1 returned S100A4 MyoIIA inactive, FGF22 binding 1.4 and F508del corr inactive.
`COc1cccc(S(=O)(=O)N(C)C[C@@H]2Oc3cc(C4=CCCC4)ccc3S(=O)(=O)N([C@H](C)CO)C[C@H]2C)c1` gave S100A4 MyoIIA inactive, FGF22 binding inactive and F508del corr 10.7.
For COc1cccc(NC(=O)c2cc(C(=O)Nc3cccc(OC)c3)n(C)n2)c1 the results were dFosB act inactive and S100A4 MyoIIA inactive.
`Cc1cc(N/N=C/c2ccccc2O)c2ccccc2n1` gave dFosB act inactive, S100A4 MyoIIA inactive, FGF22 binding inactive and F508del corr 16.
Cc1nc(N)c(C#N)c(-c2ccccc2)c1C was read as dFosB act inactive.
For Cc1cccc(C)c1NC(=O)CN(C)c1ccc(C(F)(F)F)cn1 the results were dFosB act inactive, S100A4 MyoIIA inactive, FGF22 binding 43 and F508del corr inactive.
For Nc1nonc1-n1nnc(C(=O)N/N=C/c2ccccc2Cl)c1CSc1ccccc1 the results were S100A4 MyoIIA inactive, FGF22 binding inactive and F508del corr inactive.
COc1ccc(C(=O)NCC(c2ccco2)N2CCc3ccccc32)cc1 (configuration not stated) was read as dFosB act inactive, S100A4 MyoIIA inactive, FGF22 binding inactive and F508del corr 12.5.
For Cc1ccc(S(=O)(=O)N(C)C[C@H]2Oc3ccc(N(C)C)cc3CC(=O)N([C@H](C)CO)C[C@@H]2C)cc1 the results were S100A4 MyoIIA inactive, FGF22 binding inactive and F508del corr inactive.
O=C1NN(c2cccc(Br)c2)C(=O)/C1=C\c1ccc(O)cc1 was read as dFosB act inactive, S100A4 MyoIIA inactive, FGF22 binding inactive and F508del corr 8.6.
`O=c1c(Cc2ccc(F)cc2)c(O)ccn1CCc1cnc[nH]1` gave dFosB act inactive, S100A4 MyoIIA inactive, FGF22 binding 43 and F508del corr inactive.
CC(=O)Nc1sc2c(c1-c1nc3ccccc3s1)CCN(C(C)C)C2 was read as dFosB act 35.4.

Compound activity (PubChem BioAssay)
